Test [1] concerns the target Delta-type opioid receptor (Homo sapiens, UniProt P41143). Nature of the test: Displacement of [3H]Naltindole from human delta opioid receptor expressed in CHO cell membrane. It is filed as cell membranes. The gist of the method:
(§1)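 Compounds were tested as hydrochloride salts in competition binding against the tritiated radioligand on CHO cell membranes. Ki values are given ± SEM.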
A general note: In a radioligand displacement assay an active substance lowers the binding of a labelled ligand.

For test [2], the species on record is Homo sapiens. Nature of the test: Selectivity ratio of Ki for human mu opioid receptor to Ki for human delta opioid receptor.
Test [3] is filed under the species Homo sapiens. In words: Selectivity ratio of Ki for human kappa opioid receptor to Ki for human delta opioid receptor.
For a further test, the target named is Mu-type opioid receptor (Homo sapiens, UniProt P35372). In words: Displacement of [3H]DAMGO from human mu opioid receptor expressed in CHO cell membrane. It is filed as cell membranes.
Mu-type opioid receptor, sequence (P35372 whole entry): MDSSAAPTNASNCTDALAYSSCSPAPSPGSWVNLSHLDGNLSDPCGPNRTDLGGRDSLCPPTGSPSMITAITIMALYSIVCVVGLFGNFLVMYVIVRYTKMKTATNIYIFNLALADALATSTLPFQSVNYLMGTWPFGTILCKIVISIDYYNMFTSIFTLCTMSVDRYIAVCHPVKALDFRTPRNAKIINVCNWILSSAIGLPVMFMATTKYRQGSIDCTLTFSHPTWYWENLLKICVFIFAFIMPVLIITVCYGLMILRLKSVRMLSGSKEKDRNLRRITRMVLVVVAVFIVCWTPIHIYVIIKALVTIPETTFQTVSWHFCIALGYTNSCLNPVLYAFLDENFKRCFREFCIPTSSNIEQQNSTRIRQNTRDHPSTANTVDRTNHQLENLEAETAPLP
Test [4] is filed under the species Homo sapiens. Nature of the test: Selectivity ratio of Ki for human mu opioid receptor to Ki for human kappa opioid receptor.
Test [5] concerns the target Kappa-type opioid receptor (Homo sapiens, UniProt P41145). Nature of the test: Displacement of [3H]U69593 from human kappa opioid receptor expressed in CHO cell membrane. It is filed as cell membranes. The gist of the method:
as §1

Kappa-type opioid receptor, sequence (P41145 whole entry): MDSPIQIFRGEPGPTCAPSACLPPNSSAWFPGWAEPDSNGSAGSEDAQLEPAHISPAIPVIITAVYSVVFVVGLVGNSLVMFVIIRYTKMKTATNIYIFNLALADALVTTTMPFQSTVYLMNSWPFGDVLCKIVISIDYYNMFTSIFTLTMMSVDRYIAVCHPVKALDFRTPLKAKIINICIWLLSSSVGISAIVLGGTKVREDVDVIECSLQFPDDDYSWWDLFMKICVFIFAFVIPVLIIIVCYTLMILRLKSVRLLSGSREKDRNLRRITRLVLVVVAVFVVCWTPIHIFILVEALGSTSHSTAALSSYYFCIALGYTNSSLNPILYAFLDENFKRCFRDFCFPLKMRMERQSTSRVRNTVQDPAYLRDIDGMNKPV
Delta-type opioid receptor, sequence (P41143 whole entry): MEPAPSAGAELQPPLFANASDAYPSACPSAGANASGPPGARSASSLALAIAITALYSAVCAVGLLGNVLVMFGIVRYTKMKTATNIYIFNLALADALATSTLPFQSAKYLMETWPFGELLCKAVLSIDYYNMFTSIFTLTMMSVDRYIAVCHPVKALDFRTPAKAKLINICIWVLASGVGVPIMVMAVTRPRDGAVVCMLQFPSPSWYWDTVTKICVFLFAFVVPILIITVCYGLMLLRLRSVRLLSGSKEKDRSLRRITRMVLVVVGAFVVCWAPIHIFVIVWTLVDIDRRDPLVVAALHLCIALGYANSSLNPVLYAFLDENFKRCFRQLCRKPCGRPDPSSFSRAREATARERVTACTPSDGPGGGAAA

Usually Ki stands for the dissociation constant of the complex between target and ligand, obtained from inhibition or displacement. With `O=C(COc1ccccc1)Oc1ccc2c(c1)[C@@]13CCCC[C@@]1(O)[C@@H](C2)N(CC1CCC1)CC3`, the Ki is 22 nM in test [1], 0.061 nM at Mu-type opioid receptor and 0.048 nM in test [5]. Besides, the Ratio Ki stood at 458 in the test listed under Homo sapiens [2], 1.3 in the test filed under Homo sapiens [3] and 1 in the test filed under Homo sapiens [4].
On to `C[C@H]1[C@H]2Cc3ccc(C(=O)N(C)CCc4ccc(-c5ccccc5)cc4)cc3[C@@]1(C)CCN2CC1CC1`, for which the figures for the Ki (in test [1]; on Mu-type opioid receptor; in test [5]) were 12 nM, 6.7 nM and 11 nM, respectively. Further, the figures for the Ratio Ki in the test filed under Homo sapiens [2], in the test listed under Homo sapiens [3] and in the test filed under Homo sapiens [4] were 1.8, 1 and 1.6, respectively.
Regarding `O=C(Cc1ccc(-c2ccccc2)cc1)Oc1ccc2c(c1)[C@@]13CCCC[C@@]1(O)[C@@H](C2)N(CC1CCC1)CC3`, the Ki was found to be 190 nM in test [1], 2.7 nM on Mu-type opioid receptor and 0.87 nM in test [5]. Also, the values for the Ratio Ki in the test listed under Homo sapiens [2], in the test filed under Homo sapiens [3] and in the test listed under Homo sapiens [4] were 218, 3.1 and 1, respectively.
In the case of `Cc1ccc(C(C)C(=O)Oc2ccc3c(c2)[C@@]24CCCC[C@@]2(O)[C@@H](C3)N(CC2CCC2)CC4)cc1` (some centres undefined), the Ki in test [1] came to 96 nM; on Mu-type opioid receptor, 2.3 nM; in test [5], 1.3 nM. Moreover, the figures for the Ratio Ki in the test listed under Homo sapiens [2], in the test filed under Homo sapiens [3] and in the test listed under Homo sapiens [4] were 74, 1.9 and 1, respectively.
For the compound `O[C@@]12CCCC[C@@]13CCN(CC1CCC1)[C@@H]2Cc1ccc(OCc2ccccc2)cc13`, the Ki in test [1] came out at 670 nM; on Mu-type opioid receptor, 21 nM; in test [5] it was 28 nM. Besides, the Ratio Ki in the test filed under Homo sapiens [2] was determined as 32; in the test filed under Homo sapiens [3], 1; in the test listed under Homo sapiens [4], 1.3.
As for `Oc1ccc2c(c1)[C@@]13CCCC[C@@]1(O)[C@@H](C2)N(CC1CCC1)CC3` [BUTORPHANOL], the affinity in test [5], expressed as Ki, was 0.12 nM. In other words, the sub-nanomolar range.
Take `OCCCOc1ccc2c(c1)[C@@]13CCCC[C@@]1(O)[C@@H](C2)N(CC1CCC1)CC3`: the inhibition constant Ki in test [1] was found to be 490 nM; on Mu-type opioid receptor, 18 nM; in test [5], 8.6 nM. Further, the Ratio Ki in the test filed under Homo sapiens [2] came out at 57; in the test listed under Homo sapiens [3], 2.1; in the test listed under Homo sapiens [4], 1.
With `O=C(Cc1ccccc1)Oc1ccc2c(c1)[C@@]13CCCC[C@@]1(O)[C@@H](C2)N(CC1CCC1)CC3`, the results for the inhibition constant (Ki) (in test [1]; at Mu-type opioid receptor; in test [5]) were 63 nM, 0.32 nM and 0.48 nM, respectively. Besides, the Ratio Ki in the test filed under Homo sapiens [2] was found to be 197; in the test listed under Homo sapiens [3], 1; in the test filed under Homo sapiens [4] it was 1.5.
Consider `Nc1ccc(Oc2ccc3c(c2)[C@@]24CCCC[C@@]2(O)[C@@H](C3)N(CC2CCC2)CC4)cc1`, for which the Ki in test [1] worked out at 930 nM; at Mu-type opioid receptor it was 3.9 nM; in test [5], 5.2 nM. The results for the Ratio Ki in the test listed under Homo sapiens [2], in the test filed under Homo sapiens [3] and in the test listed under Homo sapiens [4] were 240, 1 and 1.3, respectively.
As to `O[C@@]12CCCC[C@@]13CCN(CC1CCC1)[C@@H]2Cc1ccc(OCCc2ccccc2)cc13`, the inhibition constant Ki is 500 nM in test [1], 10 nM on Mu-type opioid receptor and 9 nM in test [5]. In addition, the values for the Ratio Ki in the test filed under Homo sapiens [2], in the test listed under Homo sapiens [3] and in the test filed under Homo sapiens [4] were 56, 1 and 1, respectively.
Take `NC(=O)COc1ccc2c(c1)[C@@]13CCCC[C@@]1(O)[C@@H](C2)N(CC1CCC1)CC3`: the inhibition constant (Ki) in test [1] is 760 nM; on Mu-type opioid receptor it was 55 nM; in test [5], 67 nM. Further, the Ratio Ki in the test listed under Homo sapiens [2] stood at 11; in the test filed under Homo sapiens [3], 1; in the test listed under Homo sapiens [4], 1.2.
For the compound `O=C(Oc1ccc2c(c1)[C@@]13CCCC[C@@]1(O)[C@@H](C2)N(CC1CCC1)CC3)c1ccc(-c2ccccc2)cc1`, the Ki was 690 nM in test [1], 15 nM at Mu-type opioid receptor and 18 nM in test [5]. Moreover, the Ratio Ki in the test listed under Homo sapiens [2] was 46; in the test filed under Homo sapiens [3], 1; in the test listed under Homo sapiens [4], 1.
Consider `O=[N+]([O-])c1ccc(Oc2ccc3c(c2)[C@@]24CCCC[C@@]2(O)[C@@H](C3)N(CC2CCC2)CC4)cc1`, for which the results for the inhibition constant (Ki) (in test [1]; at Mu-type opioid receptor; in test [5]) were 1500 nM, 16 nM and 28 nM, respectively. In addition, the Ratio Ki in the test listed under Homo sapiens [2] turned out to be 94; in the test listed under Homo sapiens [3], 1; in the test filed under Homo sapiens [4], 1.8.
For the compound `COc1ccc(CC(=O)Oc2ccc3c(c2)[C@@]24CCCC[C@@]2(O)[C@@H](C3)N(CC2CCC2)CC4)cc1`, the Ki in test [1] came out at 23 nM; on Mu-type opioid receptor it was 0.22 nM; in test [5], 0.21 nM. In addition, the Ratio Ki stood at 110 in the test filed under Homo sapiens [2], 1 in the test listed under Homo sapiens [3] and 1 in the test listed under Homo sapiens [4].

The values above are taken from ChEMBL document CHEMBL1156604 (Bioorg Med Chem Lett, 2008).
